ChEMBL document CHEMBL4765352, “Discovery of AdipoRon analogues as novel AMPK activators without inhibiting mitochondrial complex I” (Eur J Med Chem, 2020)
The source made the active and inactive calls. The rule behind the calls is not given here.

Assays:
C2C12 [1] = assay: Activation of AMPK in mouse C2C12 cells assessed as increase in AMPK phosphorylation at Thr172 residue at 10 uM measured after 2 hrs by Western blot analysis; type: cell-based; conditions: filed as activator
Summary of the method: (§1)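 C2C12 myoblasts differentiated in DMEM with 2% horse serum for 5-7 days until myotubes formed. Treated for 2 h, either at 10 μM or across a concentration range, or at 10 μM over a time course. RIPA lysates (~30 µg protein) blotted for p-AMPK/AMPK and p-ACC/ACC, detected by ECL. The p-AMPK/AMPK ratio is expressed as fold of the DMSO vehicle.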

[2] = Induction of glucose consumption in mouse C2C12 cells at 10 uM measured after 12 hrs by glucose oxidase method (reference value: 100 %); type: functional
Summary of the method: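 Differentiated C2C12 myotubes were switched to DMEM containing 2.75 g/L glucose and treated for 12 h at 37 °C, with cell-free blank wells as reference. Glucose left in the medium was measured by the GOD-POD method at 570 nm. Consumption was derived by subtraction and expressed as percentage of the DMSO group.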

C2C12 [3] = assay: Activation of AMPK in mouse C2C12 cells assessed as increase in ACC phosphorylation at 10 uM by Western blotting analysis; type: cell-based; conditions: filed as activator, time 0.5-24 hrs, TDE = time-dependent effect; summary of the method: as §1
[4] = Induction of cardiac hypertrophy in normal lean C57BL/6 mouse assessed as increase in cardiac glycogen level at 100 mg/kg, ig administered for 4 weeks by PAS staining based analysis; type: organism-based; conditions: in vivo, po, 672 h
Summary of the method: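 Male C57BL/6 mice, 9 weeks old, dosed intragastrically daily for 4 weeks. After saline perfusion, organ weights and tibia length were recorded. Heart pieces were fixed in 4% paraformaldehyde, embedded in paraffin and stained with periodic acid-Schiff to show glycogen.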

Homo sapiens = species on record: Homo sapiens; assay: Activation of AMPK alpha1/beta1/gamma1 (unknown origin)
H9c2 = assay: Activation of AMPK in rat H9C2 cells assessed as increase in phosphorylation of ACC at 1 to 20 uM incubated for 1 to 24 hrs by Western blot analysis; type: cell-based; conditions: dose 1-20 µM, time 1-24 hrs
Summary of the method: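 Rat cardiac H9C2 cells treated with a concentration range for 2 h or 4 h, or with 10 μM over a time course. Lysates blotted for phosphorylated and total AMPK and ACC, detected by ECL.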

Compound: CC(C)(Oc1ccc(Cl)cc1)C(=O)Nc1ccc(OCc2ccc(C#N)cc2)cc1
- Activity (C2C12 [1]): Active
- Activity [2]: 151.8%
- Activity (C2C12 [3]): Tde
- Activity [4]: Non-Toxic
- Activity (Homo sapiens): inactive
- Activity (H9c2): inactive
